Laboratory results from ChEMBL document CHEMBL1144610, “High-affinity carbamate analogues of morphinan at opioid receptors” (Bioorg Med Chem Lett, 2007).
Activity calls are given as the source filed them. The rule behind the calls is not given here.

Tests used:
Mu-type opioid receptor [1] = target: T1, Mu-type opioid receptor (Homo sapiens, UniProt P35372); assay: Displacement of [3H]DAMGO from human mu opioid receptors expressed in CHO cell membrane
[2] = target: T2, Kappa-type opioid receptor (Homo sapiens, UniProt P41145); assay: Displacement of [3H]U-69593 from human kappa opioid receptors expressed in CHO cell membrane
T2 sequence (P41145 whole entry): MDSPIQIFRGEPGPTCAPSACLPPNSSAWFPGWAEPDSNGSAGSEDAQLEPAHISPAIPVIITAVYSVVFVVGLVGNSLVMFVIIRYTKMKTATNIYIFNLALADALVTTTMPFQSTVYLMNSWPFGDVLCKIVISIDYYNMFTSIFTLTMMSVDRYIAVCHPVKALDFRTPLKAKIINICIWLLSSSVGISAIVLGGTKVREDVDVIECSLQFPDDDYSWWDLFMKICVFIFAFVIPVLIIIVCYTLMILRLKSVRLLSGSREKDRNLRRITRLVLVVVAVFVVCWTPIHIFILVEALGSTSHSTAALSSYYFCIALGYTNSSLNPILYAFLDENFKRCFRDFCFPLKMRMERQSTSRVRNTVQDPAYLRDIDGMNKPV

[3] = target: Delta-type opioid receptor (Homo sapiens, UniProt P41143); assay: Displacement of [3H]naltrindole from human delta opioid receptors expressed in CHO cell membrane
Sequence of Delta-type opioid receptor (P41143 whole entry): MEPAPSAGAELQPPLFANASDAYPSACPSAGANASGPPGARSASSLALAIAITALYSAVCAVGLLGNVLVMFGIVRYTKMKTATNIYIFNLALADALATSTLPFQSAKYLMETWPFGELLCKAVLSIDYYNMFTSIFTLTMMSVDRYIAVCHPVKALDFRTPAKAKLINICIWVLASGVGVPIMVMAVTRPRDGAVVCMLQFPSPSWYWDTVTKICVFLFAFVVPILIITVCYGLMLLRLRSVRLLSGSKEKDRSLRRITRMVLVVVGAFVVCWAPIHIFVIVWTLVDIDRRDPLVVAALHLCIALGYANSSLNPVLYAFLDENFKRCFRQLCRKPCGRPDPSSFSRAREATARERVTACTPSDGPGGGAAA

[4] = target: Opioid receptors; mu & kappa (Homo sapiens) (UniProt P41145+P35372); assay: Selectivity for kappa opioid receptor over mu opioid receptor expressed in CHO cells; assay type: cell-based
Sequence of Opioid receptors; mu & kappa (Homo sapiens) (P35372 whole entry, looked up): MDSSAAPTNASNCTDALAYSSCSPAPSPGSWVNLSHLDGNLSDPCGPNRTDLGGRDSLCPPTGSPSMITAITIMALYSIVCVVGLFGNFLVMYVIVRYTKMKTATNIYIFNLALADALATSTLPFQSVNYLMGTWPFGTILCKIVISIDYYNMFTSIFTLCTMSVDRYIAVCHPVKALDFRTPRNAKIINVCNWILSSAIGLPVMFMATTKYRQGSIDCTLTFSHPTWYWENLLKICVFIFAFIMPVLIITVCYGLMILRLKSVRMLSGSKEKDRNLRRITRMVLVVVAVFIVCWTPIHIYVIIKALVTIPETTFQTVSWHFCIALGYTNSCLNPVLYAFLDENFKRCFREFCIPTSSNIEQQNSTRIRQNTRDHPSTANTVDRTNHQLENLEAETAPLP
Sequence of Opioid receptors; mu & kappa (Homo sapiens) (P41145 whole entry, looked up): as the sequence (P41145 whole entry) above

[5] = target: Opioid receptors; delta & kappa (Homo sapiens) (UniProt P41145+P41143); assay: Selectivity for kappa opioid receptor over delta opioid receptor; assay type: protein assay
Sequence of Opioid receptors; delta & kappa (Homo sapiens) (P41143 whole entry, looked up): as the sequence (P41143 whole entry) above
Sequence of Opioid receptors; delta & kappa (Homo sapiens) (P41145 whole entry, looked up): as the sequence (P41145 whole entry) above

[6] = target: T2, Kappa-type opioid receptor; assay: Agonist activity at human opioid kappa receptor expressed in CHO cells assessed as maximal stimulation of [35S]GTP-gamma-S binding relative to control; assay type: functional, cell-based
Summary of the method: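 CHO cell membranes stably expressing only the human κ opioid receptor were incubated with varying concentrations of each compound. Stimulation of [35S]GTPγS binding was measured, and maximal stimulation was taken as Emax.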

[7] = target: T2, Kappa-type opioid receptor; assay: Agonist activity at huma kappa opioid receptor expressed in CHO cells assessed as […] of [35S]GTP-gamma-S binding; assay type: functional, cell-based
Mu-type opioid receptor [8] = target: T1, Mu-type opioid receptor; assay: Agonist activity at human mu opioid receptor expressed in CHO cells assessed as maximal stimulation of [35S]GTP-gamma-S binding; assay type: functional, cell-based
Mu-type opioid receptor [9] = target: T1, Mu-type opioid receptor; assay: Antagonist activity at human mu opioid receptor expressed in CHO cells assessed as DAMGO-stimulated [35S]GTP-gamma-S binding; assay type: functional, cell-based
[10] = Displacement of [3H]naltrindole from human delta opioid receptors expressed in CHO cell membrane

T1 sequence (P35372 whole entry): as the sequence (P35372 whole entry, looked up) above

With `CCNC(=O)Oc1ccc2c(c1)C13CCCCC1C(C2)N(C)CC3` (stereo not given) the Ki (Mu-type opioid receptor [1]) was 4.8 nM, the Ki [2] was 36 nM and the Ki [3] was 78 nM. For the same compound, the Ratio Ki [4] was 0.1 and the Ratio Ki [5] was 2.
Compound `CCNC(=O)Oc1ccc2c(c1)C13CCCCC1C(C2)N(CC1CCC1)CC3` (stereo not given) has a Ki (Mu-type opioid receptor [1]) of 3.7 nM, a Ki [2] of 4.3 nM and a Ki [3] of 27 nM. It also gave a Ratio Ki [4] of 0.9, a Ratio Ki [5] of 6 and an Emax [6] of 61%. The EC50 [7] was 23 nM, the EC50 (Mu-type opioid receptor [8]) was 39 nM and the Emax (Mu-type opioid receptor [8]) was 32%. The Activity (Mu-type opioid receptor [9]) was “inactive” and the Imax (Mu-type opioid receptor [9]) was 33%.
Compound `CNC(=O)Oc1ccc2c(c1)C13CCCCC1C(C2)N(C)CC3` (stereo not given) has a Ki (Mu-type opioid receptor [1]) of 1.4 nM, a Ki [2] of 3.3 nM and a Ki [3] of 53 nM. The Ratio Ki [4] was 0.4, the Ratio Ki [5] was 16 and the Emax [6] was 96%. The EC50 [7] was 29 nM, the EC50 (Mu-type opioid receptor [8]) was 50 nM and the Emax (Mu-type opioid receptor [8]) was 71%.
In the case of `O=C(Nc1ccccc1)Oc1ccc2c(c1)C13CCCCC1C(C2)N(CC1CC1)CC3` (stereo not given), the Ki (Mu-type opioid receptor [1]) is reported as 0.11 nM, the Ki [2] is reported as 0.046 nM and the Ki [3] is reported as 1.6 nM. It also gave a Ratio Ki [4] of 2.4, a Ratio Ki [5] of 35 and an Emax [6] of 120%. For the same compound, the EC50 [7] was 0.38 nM, the EC50 (Mu-type opioid receptor [8]) was 0.44 nM and the Emax (Mu-type opioid receptor [8]) was 39%. It also gave an IC50 (Mu-type opioid receptor [9]) of 6.4 nM and an Imax (Mu-type opioid receptor [9]) of 70%.
For `CNC(=O)Oc1ccc2c(c1)C13CCCCC1C(C2)N(CC1CC1)CC3` (single isomer, unassigned; (-)), the Ki (Mu-type opioid receptor [1]) was 5.3 nM, the Ki [2] was 3.4 nM and the Ki [3] was 42 nM. For the same compound, the Ratio Ki [4] was 1.6, the Ratio Ki [5] was 12 and the Emax [6] was 78%. It also gave an EC50 [7] of 16 nM, an EC50 (Mu-type opioid receptor [8]) of 14 nM and an Emax (Mu-type opioid receptor [8]) of 44%.
`CNC(=O)Oc1ccc2c(c1)C13CCCCC1C(C2)N(CC1CCC1)CC3` (single isomer, unassigned; (-)) gave a Ki (Mu-type opioid receptor [1]) of 1.2 nM, a Ki [2] of 0.81 nM and a Ki [3] of 30 nM. It also gave a Ratio Ki [4] of 1.5, a Ratio Ki [5] of 37 and an Emax [6] of 88%. It also gave an EC50 [7] of 9.6 nM, an EC50 (Mu-type opioid receptor [8]) of 11 nM and an Emax (Mu-type opioid receptor [8]) of 60%.
For `O=C(Nc1ccccc1)Oc1ccc2c(c1)C13CCCCC1C(C2)N(CC1CCC1)CC3` (single isomer, unassigned; (-)), the Ki (Mu-type opioid receptor [1]) was 0.12 nM, the Ki [2] was 0.051 nM and the Ki [3] was 3.9 nM. For the same compound, the Ratio Ki [4] was 2, the Ratio Ki [5] was 76 and the Emax [6] was 74%. It also gave an EC50 [7] of 2.2 nM, an EC50 (Mu-type opioid receptor [8]) of 1.3 nM and an Emax (Mu-type opioid receptor [8]) of 80%. It also gave an IC50 (Mu-type opioid receptor [9]) of 22 nM and an Imax (Mu-type opioid receptor [9]) of 37%.
For `O=C(NCc1ccccc1)Oc1ccc2c(c1)C13CCCCC1C(C2)N(CC1CC1)CC3` (single isomer, unassigned; (-)), the Ki (Mu-type opioid receptor [1]) was 0.3 nM, the Ki [2] was 0.14 nM and the Ki [3] was 2.7 nM. The Ratio Ki [4] was 2, the Ratio Ki [5] was 20 and the Emax [6] was 130%. For the same compound, the EC50 [7] was 1.1 nM, the EC50 (Mu-type opioid receptor [8]) was 2.2 nM and the Emax (Mu-type opioid receptor [8]) was 39%. It also gave an IC50 (Mu-type opioid receptor [9]) of 16 nM and an Imax (Mu-type opioid receptor [9]) of 71%.
In the case of `O=C(NCc1ccccc1)Oc1ccc2c(c1)C13CCCCC1C(C2)N(CC1CCC1)CC3` (single isomer, unassigned; (-)), the Ki (Mu-type opioid receptor [1]) is reported as 0.7 nM, the Ki [2] is reported as 0.3 nM and the Ki [3] is reported as 15 nM. The Ratio Ki [4] was 0.4, the Ratio Ki [5] was 50 and the Emax [6] was 110%. The EC50 [7] was 4.7 nM, the EC50 (Mu-type opioid receptor [8]) was 7.1 nM and the Emax (Mu-type opioid receptor [8]) was 54%. The IC50 (Mu-type opioid receptor [9]) was 260 nM and the Imax (Mu-type opioid receptor [9]) was 50%.
Work on `CCNC(=O)Oc1ccc2c(c1)C13CCCCC1C(C2)N(CC1CC1)CC3` (single isomer, unassigned; (-)) yielded a Ki (Mu-type opioid receptor [1]) of 0.29 nM, a Ki [2] of 0.14 nM and a Ki [3] of 2.8 nM. It also gave a Ratio Ki [4] of 2, a Ratio Ki [5] of 20 and an Emax [6] of 140%. For the same compound, the EC50 [7] was 1.2 nM, the EC50 (Mu-type opioid receptor [8]) was 2.4 nM and the Emax (Mu-type opioid receptor [8]) was 40%. For the same compound, the IC50 (Mu-type opioid receptor [9]) was 10 nM and the Imax (Mu-type opioid receptor [9]) was 68%.
In the case of `Oc1ccc2c(c1)[C@@]13CCCC[C@H]1[C@@H](C2)N(CC1CCC1)CC3` [BUTORPHAN], the Ki [10] is reported as 5.9 nM.
With `Oc1ccc2c(c1)[C@@]13CCCC[C@H]1[C@@H](C2)N(CC1CC1)CC3` [CYCLORPHAN] the Ki [10] was 1.9 nM.
